Data from ChEMBL document CHEMBL1137569, “Pharmacomodulations around the 4-oxo-1,4-dihydroquinoline-3-carboxamides, a class of potent CB2-selective cannabinoid receptor ligands: consequences in receptor affinity and functionality” (J Med Chem, 2007).

Key:
[1] = molecular target: T1, Cannabinoid receptor 2 (Homo sapiens, UniProt P34972); test: Inhibition of human CB2 receptor expressed in CHO cells; type: cell-based
[2] = molecular target: T1, Cannabinoid receptor 2; test: Displacement of [3H]CP-55940 from human CB2 receptor expressed in CHO cells; type: cell-based; set-up: concentration or dose not given beside the values
Procedure, shortened: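 Competitive radioligand binding on membranes from CHO cells expressing hCB2, with [3H]-CP-55,940 as tracer. Compounds were first screened at 10 µM. Ki at CB2 was then determined for those displacing more than 60% of specific binding.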

[3] = molecular target: T1, Cannabinoid receptor 2; test: Activity at human CB2 receptor expressed in CHO cells assessed as stimulated [35S]GTP-gamma-S binding relative to control; type: functional, cell-based; set-up: concentration or dose not given beside the values

T1 sequence (P34972 whole entry): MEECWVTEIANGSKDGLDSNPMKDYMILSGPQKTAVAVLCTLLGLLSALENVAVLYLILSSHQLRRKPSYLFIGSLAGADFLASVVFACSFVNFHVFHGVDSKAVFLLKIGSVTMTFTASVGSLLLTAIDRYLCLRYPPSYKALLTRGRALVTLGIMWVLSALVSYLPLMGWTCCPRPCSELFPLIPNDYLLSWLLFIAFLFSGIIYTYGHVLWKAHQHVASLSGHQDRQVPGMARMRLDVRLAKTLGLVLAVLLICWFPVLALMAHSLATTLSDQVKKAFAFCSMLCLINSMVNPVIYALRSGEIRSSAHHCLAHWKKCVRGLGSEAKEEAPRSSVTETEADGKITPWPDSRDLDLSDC

SMILES	Ki [1]	Activity [2]	Activity [3]
CCCCCn1cc(C(=O)NC(C)C23CC4CC(CC(C4)C2)C3)c(=O)c2ccccc21 (stereo in doubt; 24) [listing 1 of 2 here]	14 nM		
CCCCCn1cc(C(=O)c2ccc(OC)cc2)c(=O)c2ccccc21		46.9%	
CCCCCn1cc(C(=O)NC2CCCc3ccccc32)c(=O)c2ccccc21 (single isomer, unassigned; (+)) [listing 1 of 2 here]	41.7 nM		
O=C(c1cn(Cc2ccc(Br)cc2)c2ccccc2c1=O)c1cccc2ccccc12	966 nM	93.7%	
O=C(c1cn(CCN2CCOCC2)c2ccccc2c1=O)c1cccc2ccccc12		46.1%	
CCCCCn1cc(C(=O)NC2CCCc3ccccc32)c(=O)c2cc(Cl)ccc21 (racemic) [listing 1 of 2 here]	506 nM		
CCCCCn1cc(C(=O)NC2CCCc3ccccc32)c(=O)c2ccccc21 (single isomer, unassigned; (-)) [listing 1 of 2 here]	1010 nM		
CCCC(C)(C)c1ccc2c(c1)OC(C)(C)[C@@H]1CC=C(C)C[C@@H]21			201%
CCCCCn1c(C)c(C(=O)NC(C)c2ccccc2)c(=O)c2ccccc21 (single isomer, unassigned; (-))	663 nM	91.7%	186%
CCCCCn1cc(C(=O)NC(C)C23CC4CC(CC(C4)C2)C3)c(=O)c2ccc(Cl)cc21 (single isomer, unassigned; (+)) [listing 1 of 2 here]		92.9%	42.7%
CCCCCn1c(C)c(C(=O)NCCc2ccccc2)c(=O)c2ccccc21		57.3%	
CCCCCn1c(C)c(C(=O)NC(C)c2cccc3ccccc23)c(=O)c2ccccc21 (single isomer, unassigned; (-))	> 3000 nM	70.4%	
CCCCCn1cc(C(=O)c2c3ccccc3cc3ccccc23)c(=O)c2ccccc21	1500 nM	76.5%	
CCCCCn1nc(C(=O)NC23CC4CC(C)(CC(C)(C4)C2)C3)c(=O)c2ccccc21	93 nM	94.6%	109%
CC12CC3CC(C)(C1)CC(NC(=O)c1cn(Cc4ccc(F)cc4)c4ccccc4c1=O)(C3)C2	83.4 nM	93.2%	157%
CCCCCn1cc(C(=O)NC23CC4CC(C)(CC(C)(C4)C2)C3)c(=O)c2cccnc21	23.5 nM	102%	124%
O=C(c1cn(Cc2ccccc2)c2ccccc2c1=O)c1cccc2ccccc12	656 nM	100%	
CCCCCn1cc(C(=O)NC(C)C23CC4CC(CC(C4)C2)C3)c(=O)c2ccc(Cl)cc21 (single isomer, unassigned; (-)) [listing 1 of 2 here]	26.1 nM		
CCCCn1cc(C(=O)c2cccc3ccccc23)c(=O)c2ccccc21	1550 nM	77.7%	
CCCCCn1cc(C(=O)NC(C)C23CC4CC(CC(C4)C2)C3)c(=O)c2ccc(Cl)cc21 (single isomer, unassigned; (-)) [listing 2 of 2 here]		102%	53.5%
CC12CC3CC(C)(C1)CC(NC(=O)c1cn(CCN4CCOCC4)c4ccccc4c1=O)(C3)C2	221 nM	95.6%	141%
CCCCCn1cc(C(=O)NC(C)C23CC4CC(CC(C4)C2)C3)c(=O)c2cc(Cl)ccc21 (racemic) [listing 1 of 2 here]		81.8%	97.3%
CCCCCn1cc(C(=O)NC23CC4CC(C)(CC(C)(C4)C2)C3)c(=O)c2ncccc21	259 nM	93.4%	170%
CCCCCCn1cc(C(=O)c2cccc3ccccc23)c(=O)c2ccccc21	582 nM	89.5%	

SMILES	Ki [1]	Activity [2]	Activity [3]
CC12CC3CC(C)(C1)CC(NC(=O)c1cn(CCc4ccccc4)c4ccccc4c1=O)(C3)C2	333 nM	95.8%	141%
CC12CC3CC(C)(C1)CC(NC(=O)c1cn(CCCc4ccccc4)c4ccccc4c1=O)(C3)C2	160 nM	101%	98.8%
O=C(c1c[nH]c2ccccc2c1=O)c1cccc2ccccc12		31%	
CCCCCn1cc(C(=O)c2ccc3ccccc3c2)c(=O)c2ccccc21	1290 nM	74.3%	
CCCCCn1cc(CNC23CC4CC(CC(C4)C2)C3)c(=O)c2ccccc21	1670 nM	81.3%	
CCCCCn1cc(C(=O)NC2CCCc3ccccc32)c(=O)c2cc(Cl)ccc21 (single isomer, unassigned; (+)) [listing 1 of 2 here]		92.8%	124%
CCCCCn1cc(C(=O)c2ccccc2)c(=O)c2ccccc21	446 nM	94.5%	
O=C(c1cn(CCC2CCCCC2)c2ccccc2c1=O)c1cccc2ccccc12	1670 nM	78.5%	
CCCCCn1cc(NC(=O)CCc2ccccc2)c(=O)c2ccccc21	1130 nM	83.4%	183%
CCCCCn1cc(C(=O)c2ccc3cc(OC)ccc3c2)c(=O)c2ccccc21		44.1%	
CCCCCn1cc(C(=O)NC(C)C23CC4CC(CC(C4)C2)C3)c(=O)c2ccccc21 (single isomer, unassigned; (+)) [listing 1 of 2 here]	202 nM		
CCCCCn1cc(C(=O)NC23CC4CC(C)(CC(C)(C4)C2)C3)c(=S)c2ccccc21	18.2 nM	95.7%	65.6%
CCCCCCC(C)(C)c1ccc(C2CC(O)CC[C@H]2CCCO)c(O)c1 (single isomer, unassigned)			230%
O=C(c1cn(Cc2ccc(Cl)cc2)c2ccccc2c1=O)c1cccc2ccccc12	1120 nM	96.5%	
CCCCCn1cc(C(=O)c2ccc3c(c2)COC3)c(=O)c2ccccc21	> 2000 nM	70.2%	
O=C(NC12CC3CC(CC(C3)C1)C2)c1cn(CCN2CCOCC2)c2ccccc2c1=O	152 nM	101%	
CC(NC(=O)c1cn(CCN2CCOCC2)c2ccccc2c1=O)c1ccccc1 (single isomer, unassigned; (-))	< 2000 nM	66.5%	
CCCCCn1c(-c2ccccc2)c(C(=O)NC23CC4CC(C)(CC(C)(C4)C2)C3)c(=O)c2ccccc21	119 nM	97.2%	27.1%
O=C(c1cn(CCc2ccccc2)c2ccccc2c1=O)c1cccc2ccccc12		56.8%	
CC12CC3CC(C)(C1)CC(NC(=O)c1cn(Cc4ccc(Cl)cc4)c4ccccc4c1=O)(C3)C2		48.1%	
CCCCCn1cc(C(=O)NC2CCCc3ccccc32)c(=O)c2cc(Cl)ccc21 (single isomer, unassigned; (+)) [listing 2 of 2 here]	121 nM		
CCCCCn1cc(CNCC2CCCc3ccccc32)c(=O)c2ccccc21 (racemic)	> 4000 nM	63.9%	
CCCCCn1cc(C(=O)NC(C)C23CC4CC(CC(C4)C2)C3)c(=O)c2ccccc21 (single isomer, unassigned; (+)) [listing 2 of 2 here]		64.3%	172%
CCCCCn1cc(C(=O)NC(C)C23CC4CC(CC(C4)C2)C3)c(=O)c2cc(Cl)ccc21 (single isomer, unassigned; (+)) [listing 1 of 2 here]	144 nM		

SMILES	Ki [1]	Activity [2]	Activity [3]
CCCCCn1cc(C(=O)NC(C)C23CC4CC(CC(C4)C2)C3)c(=O)c2ccc(Cl)cc21 (racemic) [listing 1 of 2 here]		102%	56.3%
O=C(NCCc1ccccc1)c1cn(CCN2CCOCC2)c2ccccc2c1=O		46.7%	
CCCCCn1cc(C(=O)NC23CC4CC(C)(CC(C)(C4)C2)C3)c(=O)c2cnccc21	30.9 nM	95%	136%
CCCCCn1cc(C(=O)NC(C)C23CC4CC(CC(C4)C2)C3)c(=O)c2cc(Cl)ccc21 (single isomer, unassigned; (+)) [listing 2 of 2 here]		97.2%	76.7%
CCCCCn1c(-c2ccccc2)c(C(=O)NC23CC4CC(CC(C4)C2)C3)c(=O)c2ccccc21	338 nM	94.9%	26.5%
CCCCCCn1cc(C(=O)c2ccc(OC)cc2)c(=O)c2ccccc21	> 2000 nM	68.8%	
CC12CC3CC(C)(C1)CC(NC(=O)c1cn(CCC4CCCCC4)c4ccccc4c1=O)(C3)C2		38.8%	157%
CCCCCn1c(C)c(C(=O)NC(C)c2ccc3ccccc3c2)c(=O)c2ccccc21 (single isomer, unassigned; (-))	> 2000 nM	62.6%	
CCCCCn1cc(C(=O)NC2CCCc3ccccc32)c(=O)c2ccccc21 (single isomer, unassigned; (+)) [listing 2 of 2 here]			183%
CCCCCn1cc(C(=O)NC(C)C23CC4CC(CC(C4)C2)C3)c(=O)c2cc(Cl)ccc21 (single isomer, unassigned; (-)) [listing 1 of 2 here]		87.7%	86.1%
CCCCCn1cc(C(=O)NC2CCCc3ccccc32)c(=O)c2ccccc21 (single isomer, unassigned; (-)) [listing 2 of 2 here]		90.9%	
CCCCCn1cc(C(=O)NC(C)C23CC4CC(CC(C4)C2)C3)c(=O)c2ccc(Cl)cc21 (racemic) [listing 2 of 2 here]	41.1 nM		
CCCCCn1cc(C(=O)NC(C)C23CC4CC(CC(C4)C2)C3)c(=O)c2cc(Cl)ccc21 (racemic) [listing 2 of 2 here]	222 nM		
CCCCCn1cc(C(=O)NC(C)C23CC4CC(CC(C4)C2)C3)c(=O)c2ccccc21 (racemic) [listing 1 of 2 here]	28.5 nM		
CCCCn1cc(C(=O)c2ccc(OC)cc2)c(=O)c2ccccc21		< 10%	
O=C(c1cn(CCCc2ccccc2)c2ccccc2c1=O)c1cccc2ccccc12	> 2000 nM	80.4%	
CCCCCn1cc(C(=O)NC2CCCc3ccccc32)c(=O)c2cc(Cl)ccc21 (racemic) [listing 2 of 2 here]		98.2%	98.5%
CC12CC3CC(C)(C1)CC(NC(=O)c1cn(Cc4ccc(Br)cc4)c4ccccc4c1=O)(C3)C2		30.5%	
CCCCCn1cc(C(=O)NC(C)C23CC4CC(CC(C4)C2)C3)c(=O)c2ccc(Cl)cc21 (single isomer, unassigned; (+)) [listing 2 of 2 here]	265 nM		
CCCCCn1cc(C(=O)NC(C)C23CC4CC(CC(C4)C2)C3)c(=O)c2ccccc21 (stereo in doubt; 24) [listing 2 of 2 here]		101%	175%
CCCCCn1cc(C(=O)NC(C)C23CC4CC(CC(C4)C2)C3)c(=O)c2ccccc21 (racemic) [listing 2 of 2 here]		99.1%	156%
CCCCCn1cc(C(=O)NC(C)C23CC4CC(CC(C4)C2)C3)c(=O)c2cc(Cl)ccc21 (single isomer, unassigned; (-)) [listing 2 of 2 here]	235 nM		
CCCCCn1cc(CNCCc2ccccc2)c(=O)c2ccccc21	> 4000 nM	25.9%	
